Results as given in ChEMBL document CHEMBL1143973, “Imine derivatives as new potent and selective CB2 cannabinoid receptor agonists with an analgesic action” (Bioorg Med Chem, 2008).
Values after ≈ are worked out from the molar mass of the structure shown. Active and inactive are the calls of the source.

Assays:
Cannabinoid receptor 2 [1] = target: T1, Cannabinoid receptor 2 (Homo sapiens, UniProt P34972); test: Binding affinity to CB2 receptor
Cannabinoid receptor 2 [2] = target: T1, Cannabinoid receptor 2; test: Displacement of [3H]CP-55940 from human recombinant CB2 receptor expressed in CHO cells; format: cell-based
Cannabinoid receptor 1 [3] = target: T2, Cannabinoid receptor 1 (Homo sapiens, UniProt P21554); test: Displacement of [3H]CP-55940 from human recombinant CB1 receptor expressed in CHO cells; format: cell-based
Cannabinoid receptor 2 [4] = target: T1, Cannabinoid receptor 2; test: Agonist activity at human recombinant CB2 receptor expressed in CHO cells by [35S]GTP-gamma-S binding assay; format: functional, cell-based
How it was run: (§1)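 Membranes from CHO cells expressing human CB2 (5 µg/well) in Hepes buffer pH 7.4 with 100 mM NaCl, 3 mM MgCl2, 0.2% BSA, 3 µM GDP and 30 µg/mL saponin. Preincubated with compound for 30 min at 30 °C, then 0.1 nM [35S]GTPγS added for a further 30 min at 30 °C. Filtered and counted. Nonspecific binding defined with 10 µM GTPγS.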

Cannabinoid receptor 2 [5] = target: T1, Cannabinoid receptor 2; test: Agonist activity at human recombinant CB2 receptor expressed in CHO cells by [35S]GTP-gamma-S binding assay relative to CP-55940; format: functional, cell-based
How it was run: as §1, with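 “GTPγS. Emax expressed relative to the maximal response to CP 55,940.” for “GTPγS.”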

Cannabinoid receptor 2 [6] = target: T3, Cannabinoid receptor 2 (Rattus norvegicus, UniProt Q9QZN9); test: Displacement of [3H]CP-55940 from […] receptor in Sprague-Dawley rat spleen membrane; format: cell membranes
T3 sequence (Q9QZN9 whole entry): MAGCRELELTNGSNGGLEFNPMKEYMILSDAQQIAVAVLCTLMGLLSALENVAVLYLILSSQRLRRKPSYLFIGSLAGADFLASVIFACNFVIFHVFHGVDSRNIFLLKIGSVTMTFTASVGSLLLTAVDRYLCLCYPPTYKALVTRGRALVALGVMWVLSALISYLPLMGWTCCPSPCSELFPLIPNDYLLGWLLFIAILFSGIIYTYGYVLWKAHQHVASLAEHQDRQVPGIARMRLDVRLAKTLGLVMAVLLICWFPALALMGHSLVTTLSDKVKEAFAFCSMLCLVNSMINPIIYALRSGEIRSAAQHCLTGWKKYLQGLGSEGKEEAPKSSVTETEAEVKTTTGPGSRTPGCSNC
How it was run: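 Rat spleen membranes (100 µg/well) from male Sprague–Dawley rats in Tris-HCl buffer pH 7.4 with 5 mM EDTA, 5 mM MgCl2 and 0.2% BSA. Incubated with varying compound concentrations and 0.57 nM [3H]CP 55,940 at 25 °C for 120 min. Filtered and counted. Nonspecific binding defined with 2 µM CP 55,940.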

[7] = Tmax in Sprague-Dawley rat at 10 mg/kg, po; format: ADME, organism-based; parameters: dose 10 mg/kg, route oral; conditions: in vivo
How it was run: (§2)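 Male Sprague–Dawley rats, 7–8 weeks old, dosed orally at 10 mg/kg. Blood taken from the tail vein and plasma stored at -80 °C. Plasma protein-precipitated with acetonitrile/methanol (9:1) containing internal standard, then quantified by LC-MS/MS (ESI, positive MRM). LLOQ 1 ng/mL. Mean ± SD of three animals.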

[8] = Plasma concentration in Sprague-Dawley rat at 10 mg/kg, po after 1.67 hrs; format: ADME, organism-based; parameters: dose 10 mg/kg, route oral; how it was run: as §2
[9] = Half life in Sprague-Dawley rat at 10 mg/kg, po; format: ADME, organism-based; parameters: dose 10 mg/kg, route oral; conditions: in vivo; how it was run: as §2
[10] = AUC (0 to 8 hrs) in Sprague-Dawley rat at 10 mg/kg, po; format: ADME, organism-based; parameters: time < 8 hr, dose 10 mg/kg, route oral; conditions: plasma
Homo sapiens = species: Homo sapiens; test: Selectivity for human CB2 receptor over human CB1 receptor
[11] = Solubility in water at 25 degC; format: physicochemical
How it was run: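 Excess compound shaken in water at room temperature for 24 h, then centrifuged for 10 min at 25 °C. Supernatant diluted in 50% aqueous acetonitrile and quantified by reversed-phase HPLC with UV detection at 230 nm.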

[12] = Metabolic stability in human liver microsomes after 15 mins; format: ADME, Microsome; conditions: read-out: Stability
How it was run: (§3)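 Compound at 5 µM final incubated for 15 min at 37 °C with human or rat liver microsomes (1.0 mg protein/mL) in phosphate buffer with KCl, pH 7.4, plus an NADPH-generating system. Stopped with DMSO, centrifuged, and the remaining compound measured by LC-MS/MS. Run in triplicate.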

[13] = Metabolic stability in Sprague-Dawley rat liver microsomes after 15 mins; format: ADME, Microsome; conditions: read-out: Stability; how it was run: as §3
Rattus norvegicus [14] = test: Reversal of mechanical hyperalgesia in Wistar rat at 10 mg/kg, po after 1 hr by Randall-Selitto test; format: functional, organism-based; parameters: dose 10 mg/kg
How it was run: (§4)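 Male Wistar rats (200–220 g) given 0.1 mL of 20% yeast suspension into the right hind paw plantar surface. Control paw-withdrawal threshold read by algesiometer 2 h after yeast, then compound given orally in 5% gum arabic vehicle. Threshold re-read at 1 and 3 h. Result expressed as %MPE. Seven rats per group; Dunnett's test versus vehicle.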

Rattus norvegicus [15] = test: Reversal of mechanical hyperalgesia in Wistar rat at 30mg/kg, po after 1 hr by Randall-Selitto test; format: functional, organism-based; how it was run: as §4
Cannabinoid receptor 1 [16] = target: T2, Cannabinoid receptor 1; test: Binding affinity to CB1 receptor
Cannabinoid receptor 1 [17] = target: T2, Cannabinoid receptor 1; test: Agonist activity at CB1 receptor; format: functional
Cannabinoid receptor 2 [18] = target: T1, Cannabinoid receptor 2; test: Agonist activity at CB2 receptor; format: functional
How it was run: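 [³⁵S]GTPγS binding on membranes of CHO cells expressing human CB2. Buffer 20 mM Hepes, 100 mM NaCl, 3 mM MgCl2, 0.2% BSA, 3 µM GDP, 30 µg/mL saponin, pH 7.4. Membranes (5 µg/well) preincubated with compounds 30 min at 30 °C, then 0.1 nM [³⁵S]GTPγS added for 30 min at 30 °C. Filtration and scintillation counting; nonspecific binding with 10 µM GTPγS. EC50 derived; Emax relative to CP 55,940 maximum.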

T1 sequence (P34972 whole entry): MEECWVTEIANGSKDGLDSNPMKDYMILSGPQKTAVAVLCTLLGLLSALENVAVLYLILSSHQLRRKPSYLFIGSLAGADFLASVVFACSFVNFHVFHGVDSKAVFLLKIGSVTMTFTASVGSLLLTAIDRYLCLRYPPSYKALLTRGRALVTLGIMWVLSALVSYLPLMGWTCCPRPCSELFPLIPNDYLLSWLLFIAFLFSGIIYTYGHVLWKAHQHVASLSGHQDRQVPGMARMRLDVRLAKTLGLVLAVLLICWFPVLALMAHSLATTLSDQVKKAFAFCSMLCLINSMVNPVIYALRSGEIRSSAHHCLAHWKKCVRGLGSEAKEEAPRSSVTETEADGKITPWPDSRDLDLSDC
T2 sequence (P21554 whole entry): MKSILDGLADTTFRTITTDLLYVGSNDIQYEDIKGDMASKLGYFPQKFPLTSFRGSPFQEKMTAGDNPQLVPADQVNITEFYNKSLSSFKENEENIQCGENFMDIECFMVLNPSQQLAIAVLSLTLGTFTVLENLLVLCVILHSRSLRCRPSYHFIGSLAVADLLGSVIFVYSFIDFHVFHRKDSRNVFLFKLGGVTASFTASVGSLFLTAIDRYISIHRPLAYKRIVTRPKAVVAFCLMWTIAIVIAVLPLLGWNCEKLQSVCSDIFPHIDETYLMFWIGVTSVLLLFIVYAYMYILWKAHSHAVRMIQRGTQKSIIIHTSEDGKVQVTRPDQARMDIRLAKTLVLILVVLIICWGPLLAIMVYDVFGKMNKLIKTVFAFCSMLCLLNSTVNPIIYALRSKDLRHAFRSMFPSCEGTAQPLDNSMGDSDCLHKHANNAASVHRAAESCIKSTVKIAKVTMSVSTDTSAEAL

Row | Structure (SMILES) | IC50 (Cannabinoid receptor 2 [2]) [nM] | IC50 (Cannabinoid receptor 1 [3]) [nM] | EC50 (Cannabinoid receptor 2 [4]) [nM] | Emax (Cannabinoid receptor 2 [5]) [%] | also measured
1 | CC1(C)C(C(=O)c2cn(CCN3CCOCC3)c3ccccc23)C1(C)C |  |  |  |  | IC50 (Cannabinoid receptor 2 [1]): 0.77 nM
2 | Cn1c(C(C)(C)C)c/c(=N\C(=O)c2cccc(C(F)(F)F)c2Cl)n1CC1CC1 | 3.7 | 2200 | 1.5 | 82 | 
3 | CC(C)(C)c1c/c(=N\C(=O)c2cccc(C(F)(F)F)c2)n(CC2CC2)s1 | 9.5 |  |  |  | 
4 | CC(C)(C)c1nn(CC2CC2)/c(=N/C(=O)c2cccc(C(F)(F)F)c2)s1 | 300 |  |  |  | 
5 | CCOCCn1/c(=N/C(=O)c2cccc(C(F)(F)F)c2F)cc(C(C)(C)C)n1C | 3.7 | 870 | 1.1 | 82 | 
6 | Cn1c(C(C)(C)C)c/c(=N\C(=O)c2cc(C(F)(F)F)ccc2F)n1CC1CC1 | 23 | 3700 | 8.8 | 90 | 
7 | Cn1c(C(C)(C)C)c/c(=N\C(=O)c2cccc(C(F)(F)F)c2F)n1CC1CC1 | 2.9 | 4000 | 1.8 | 85 | IC50 (Cannabinoid receptor 2 [6]): 1.4 nM; Tmax [7]: 1.67 h; Cmax [8]: 545 ng/mL; half-life [9]: 2.47 h; AUC(0-t) at 8 h [10]: 2160 ng·h/mL; Ratio IC50 (Homo sapiens): 1400; solubility [11]: 59 µg/mL (≈ 148 µM); remaining at 0.25 h [12]: 92%; remaining at 0.25 h [13]: 86%; Activity (Rattus norvegicus [14]): Active; Activity (Rattus norvegicus [15]): Active
8 | Cc1c(C(=O)/N=c2\cc(C(C)(C)C)n(C)n2CC2CC2)cccc1C(F)(F)F | 11 | 1300 | 4.4 | 73 | 
9 | Cn1c(C(C)(C)C)c/c(=N\C(=O)c2cccc(C(F)(F)F)c2F)n1CC1CCC1 | 1.7 | 940 | 0.32 | 96 | 
10 | Cc1c(C(C)(C)C)s/c(=N\C(=O)c2cccc(C(F)(F)F)c2)n1CC1CC1 |  |  |  |  | Ratio IC50 (Homo sapiens): 270; solubility [11]: < 0.1 µg/mL
11 | Cn1c(C(C)(C)C)c/c(=N\C(=O)c2cccc(C(F)(F)F)c2)n1CC1CC1 | 51 |  |  |  | 
12 | Cn1c(C(C)(C)C)c/c(=N\C(=O)c2cccc(C(F)(F)F)c2F)n1CC1CCCC1 |  | 810 | 0.79 | 67 | 
13 | CN1CCCCC1Cn1cc(C(=O)c2cc([N+](=O)[O-])ccc2I)c2ccccc21 (stereo not given) |  |  |  |  | IC50 (Cannabinoid receptor 1 [16]): 280 nM; IC50 (Cannabinoid receptor 2 [1]): 3.4 nM
14 | CC(C)(C)c1c/c(=N\C(=O)c2cccc(C(F)(F)F)c2)n(CC2CC2)o1 | 46 |  |  |  | 
15 | O=C(NCC1CCOCC1)c1cnc(Nc2ccc(Cl)cc2Cl)nc1C(F)(F)F [GW842166X] |  |  |  |  | EC50 (Cannabinoid receptor 1 [17]): > 30000 nM; EC50 (Cannabinoid receptor 2 [18]): 50 nM
16 | Cc1c(C(C)C)o/c(=N\C(=O)c2cccc(C(F)(F)F)c2)n1CC1CC1 | 24 |  |  |  | 
17 | Cc1ccc(C(F)(F)F)cc1C(=O)/N=c1\cc(C(C)(C)C)n(C)n1CC1CC1 | 88 |  |  |  | 
18 | CC(C)OCCn1/c(=N/C(=O)c2cccc(C(F)(F)F)c2F)cc(C(C)(C)C)n1C | 2.6 | 760 | 0.85 | 76 | 
